Measurements published in ChEMBL document CHEMBL4665666, “Discovery and characterization of trypanocidal cysteine protease inhibitors from the 'malaria box'” (Eur J Med Chem, 2019).

Experiments:
[1] = target: Cruzipain (Trypanosoma cruzi) (UniProt P25779); test: Inhibition of recombinant Trypanosoma cruzi cruzain at 5 uM using Z-FR-AMC as substrate and measured at 12 sec interval for 5 mins without preincubation by fluorimetric analysis relative to control
Outline: (§1)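 Recombinant rhodesain or cruzain (1 nM) in 0.1 M sodium acetate pH 5.5, 0.01% Triton X-100, 1 mM β-mercaptoethanol. Compound at a single concentration, either without or after 10 min enzyme pre-incubation. Inhibition is relative to DMSO, with E-64 as positive control. Done in duplicate (primary screen) or triplicate.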

[2] = target: Cruzipain (Trypanosoma cruzi) (UniProt P25779); test: Inhibition of recombinant Trypanosoma cruzi cruzain at 5 uM using Z-FR-AMC as substrate preincubated for 10 mins followed by substrate addition and measured at 12 sec interval for 5 mins by fluorimetric analysis relative to control; conditions: time 15.0 min; outline: as §1
[3] = target: Rhodesain (Trypanosoma brucei rhodesiense) (UniProt Q95PM0); test: Inhibition of recombinant Trypanosoma brucei rhodesain expressed in Pichia pastoris at 5 uM using Z-FR-AMC as substrate preincubated for 10 mins followed by substrate addition and measured at 12 sec interval for 5 mins by fluorimetric analysis relative to control; conditions: time 15.0 min; outline: as §1
Sequence of Rhodesain (Trypanosoma brucei rhodesiense) (Q95PM0 1-450): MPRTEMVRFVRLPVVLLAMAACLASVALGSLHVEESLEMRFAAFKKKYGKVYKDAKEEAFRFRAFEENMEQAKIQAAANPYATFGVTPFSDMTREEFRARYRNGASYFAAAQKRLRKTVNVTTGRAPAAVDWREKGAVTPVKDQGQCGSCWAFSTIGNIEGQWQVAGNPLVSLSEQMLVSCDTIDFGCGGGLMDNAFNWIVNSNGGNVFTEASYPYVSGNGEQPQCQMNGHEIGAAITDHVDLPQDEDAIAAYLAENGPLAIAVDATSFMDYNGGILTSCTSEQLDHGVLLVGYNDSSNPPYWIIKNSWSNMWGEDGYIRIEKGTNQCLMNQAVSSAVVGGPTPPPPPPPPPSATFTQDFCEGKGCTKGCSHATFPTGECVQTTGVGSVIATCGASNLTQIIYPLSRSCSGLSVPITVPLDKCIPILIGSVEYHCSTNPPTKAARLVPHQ

[4] = target: Rhodesain (Trypanosoma brucei rhodesiense) (UniProt Q95PM0); test: Inhibition of recombinant Trypanosoma brucei rhodesain expressed in Pichia pastoris at 5 uM using Z-FR-AMC as substrate and measured at 12 sec interval for 5 mins without preincubation by fluorimetric analysis relative to control; outline: as §1

Sequence of Cruzipain (Trypanosoma cruzi) (P25779 123-467 limits assumed): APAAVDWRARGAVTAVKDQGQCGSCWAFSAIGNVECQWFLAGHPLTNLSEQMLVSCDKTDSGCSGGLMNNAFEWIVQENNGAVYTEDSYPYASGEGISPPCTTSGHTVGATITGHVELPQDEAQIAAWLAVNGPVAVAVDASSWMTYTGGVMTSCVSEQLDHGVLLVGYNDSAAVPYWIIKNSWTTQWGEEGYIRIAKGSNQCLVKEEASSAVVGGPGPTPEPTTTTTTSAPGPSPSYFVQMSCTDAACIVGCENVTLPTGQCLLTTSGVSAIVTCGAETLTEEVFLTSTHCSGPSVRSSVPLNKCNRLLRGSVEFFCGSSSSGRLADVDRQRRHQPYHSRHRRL

Row | Compound | inhibition [1] [%] | inhibition [2] [%] | inhibition [3] [%] | inhibition [4] [%]
1 | COCCN(C(=O)Cc1cccs1)C(C(=O)NCc1ccc(OC)cc1)c1ccc(C(C)C)cc1 (stereo not drawn) | 40.6 | 67.5 | 86.7 | 38.5
2 | COc1ccc(/C=C2/SC(Nc3ccc(F)cc3)=NC2=O)c(OC)c1 | 29.3 | 54.4 | 54.8 | 21.4
3 | COc1ccc(OC)c(C2C3=C(CC(C)(C)CC3=O)N(c3ccc(Cl)c(Cl)c3)C3=C2C(=O)CC(C)(C)C3)c1 | 28.5 | 72 | 53.3 | 16.6
4 | COc1ccc(/C=C2/SC(=Nc3ccccc3)NC2=O)cc1 | 43.1 | 73.8 | 70.5 | 35.6
5 | O=C(Nc1cccc(-c2nc3ccccc3[nH]2)c1)c1cccc(NC(=O)c2ccco2)c1 | 96.7 | 94.7 | 53.9 | 40.1
6 | O=C(Nc1ccc(-c2nc3cc(NC(=O)c4ccc(Cl)cc4)ccc3[nH]2)cc1)c1ccc(Cl)cc1 | 15 | 35.3 | 56.1 | 4.6
7 | Cc1ccc(N2C(=O)C3C(C2=O)C2(c4ccccc4)C(=O)C3(c3ccccc3)C(c3ccccc3)=C2c2ccccc2)cc1 (stereo not drawn) | 9.2 | 33.6 | 56.3 | 22.3
8 | CCCCCCc1cc2cc(-c3csc(/C=C/c4ccccc4)n3)c(=O)oc2cc1O | 8.9 | 38.3 | 51.2 | 28.6
9 | CC(O)(c1ccc(Cl)cc1)C(CN1CCCCC1)c1ccccc1 (stereo not drawn) | 11.9 | 54.1 | 50.4 | 13.9
10 | COc1ccc(-c2nc3cc(Cc4ccc5[nH]c(-c6ccc(OC)cc6)nc5c4)ccc3[nH]2)cc1 | 100 | 79.9 | 98.7 | 98.6
11 | CCN(CC)CCNc1ncnc2c1[nH]c1ccc(Br)cc12 | 57 | 28.5 | 2.7 | 27.5
12 | CCOc1ccc(C2N(C)c3ccccc3N2C)cc1 | 21.8 | 48.3 | 57.7 | 30.3
13 | Cc1ccnc(NC(c2cccc(OCc3ccccc3)c2)c2ccc3cccnc3c2O)c1 (stereo not drawn) | 6.7 | 51.3 | 16.2 | 0
14 | COc1ccc(NC(=O)C2c3ccccc3C(=O)N(CC(C)C)C2c2cccs2)cc1 (stereo not drawn) | 3.3 | 0 | 78.7 | 0.1
15 | O=C(O)C1Cc2c([nH]c3ccccc23)C(c2ccc(Cl)cc2Cl)N1 (stereo not drawn) | 5 | 9.5 | 78.6 | 0.7
16 | Nc1ccc(-c2nc3cc(Oc4ccc(Oc5ccc6[nH]c(-c7ccc(N)cc7)nc6c5)cc4)ccc3[nH]2)cc1 | 88.6 | 91.5 | 78.2 | 13.3
17 | O=C(c1ccccc1F)N(Cc1ccc(Cl)cc1)c1ccccn1 | 40.7 | 91.6 | 75 | 45.8
18 | COc1ccc(CNC(=O)c2cc3c(=O)n4ccccc4nc3n(CCc3ccccc3)c2=N)cc1 | 45.7 | 69.9 | 66.9 | 43.5
19 | COc1cc2c3cc1Oc1c(OC)c(OC)cc4c1C(Cc1ccc(O)c(c1)Oc1ccc(cc1)CC3N(C)CC2)N(C)CC4 (stereo not drawn) | 22.4 | 41.7 | 51.4 | 19.7
20 | COc1ccc(C(=O)NC(c2ccccc2Cl)c2cc(Cl)c3cccnc3c2O)cc1 (stereo not drawn) | 17.1 | 100 | 49.4 | 29.4
21 | COc1ccc(C2c3ccc4ccccc4c3Oc3ncn(CCCn4ccnc4)c(=N)c32)cc1OC (stereo not drawn) | 41.8 | 59.5 | 41 | 33.4
22 | CCOc1cc(CNC(C)C(O)c2ccccc2)cc(Cl)c1OCC (stereo not drawn) | 21.7 | 46.8 | 61.8 | 32.9
23 | CCCCCC(=O)N1c2ccccc2N=C2CC(c3ccc(OC)c(OC)c3)CC(O)=C2C1c1ccc(C(F)(F)F)cc1 (stereo not drawn) | 17 | 50.7 | 46.4 | 26.7
24 | O=C1c2ccccc2-c2nnc(-c3ccc(Br)cc3)cc21 | 47.8 | 96.3 | 68.8 | 32.7
25 | O=C(NC1CCN(Cc2ccccc2)CC1)c1cc(-c2ccncc2)nc2ccc(Cl)cc12 | 15.2 | 56.5 | 41.2 | 20.9
26 | COc1ccc(C2c3ccc4ccccc4c3Oc3ncn(CCCN(C)C)c(=N)c32)cc1 (stereo not drawn) | 55.6 | 73.2 | 77.8 | 60.9

Row | Compound | inhibition [1] [%] | inhibition [2] [%] | inhibition [3] [%] | inhibition [4] [%]
27 | Cn1c(=O)c2cc(C(=O)NCCCN3CCCCCC3)sc2c2ccccc21 | 22.9 | 50.5 | 41.3 | 22.4
28 | COc1cccc(C(=O)NC(c2ccc(C)cc2)c2cc(Cl)c3cccnc3c2O)c1 (stereo not drawn) | 8.7 | 54.5 | 43.9 | 31.4
29 | Nc1ccc(-c2nc3cc(Cc4ccc5[nH]c(-c6ccc(N)cc6)nc5c4)ccc3[nH]2)cc1 | 20.2 | 98.2 | 90.1 | 86.6
30 | COc1cc(OC)c(N(C)C(=O)c2cc3c(s2)-c2ccccc2S(=O)(=O)C3)cc1Cl | 6.4 | 38.1 | 57.9 | 20.7
31 | O=C(CSc1ccc2nnc(-c3cccc(F)c3)n2n1)Nc1ccc2c(c1)OCO2 | 10.2 | 67.7 | 61.6 | 10.3
32 | CC(C)(C)c1ccc2c(c1)CN(Cc1ccc(Cl)cc1)CO2 | 52.3 | 51.5 | 61.3 | 28.8
33 | O=C(NC1CCN(Cc2ccccc2)CC1)c1cc(C(=O)NC2CCN(Cc3ccccc3)CC2)cc(C(=O)NC2CCN(Cc3ccccc3)CC2)c1 | 41 | 60.5 | 49.2 | 45.4
34 | CCC(C)NCC(O)(c1ccc(Cl)cc1)c1ccc(Cl)cc1 (stereo not drawn) | 32 | 67.2 | 80.9 | 29.1
35 | Cc1ccccc1OCCSc1nc2ccc(NC(=O)c3ccccc3)cc2s1 | 52.3 | 76.7 | 59 | 48.3
36 | COc1ccccc1C(=O)ON=C(N)Cc1cccc2ccccc12 | 32 | 54.9 | 54.3 | 1.4
37 | COc1cc(C(=O)ON=C(N)Cc2cccc3ccccc23)cc(OC)c1OC | 14 | 51.1 | 46.8 | 0
38 | CC(C)OCc1cc(CN2CCN(c3cccc(Cl)c3)CC2)c(O)c2ncccc12 | 49 | 98.2 | 83.7 | 8.3
39 | Fc1ccc2[nH]c3c(NCCCN4CCOCC4)ncnc3c2c1 | 50.7 | 63.9 | 41.6 | 17.6
40 | CCCOCc1cc(CN2CCN(c3cccc(Cl)c3)CC2)c(O)c2ncccc12 | 37.1 | 75.3 | 87.6 | 36.4
41 | O=C(Nc1ccc(-c2nc3ccccc3[nH]2)cc1)c1ccc(Cl)c(Cl)c1 | 17.4 | 86.9 | 18.3 | 42.8
42 | CCc1ccc(Nc2cc(C)c3ccc(O)cc3n2)cc1 | 32.8 | 55 | 38.1 | 36.5
43 | CN(N=O)C1=C(NC2CCCCC2)C(=O)c2ccccc2C1=O | 34.8 | 68.2 | 39.5 | 38.7
44 | Clc1ccc2[nH]c3c(NCCCN4CCOCC4)ncnc3c2c1 | 67 | 62.5 | 72.9 | 48.9
45 | CCCCCn1c(=N)n(CC(O)COc2cccc(C)c2)c2ccccc21 (stereo not drawn) | 55.2 | 87.2 | 69.9 | 40.2
46 | CCOC(=O)c1cnc2ccc(CC)cc2c1O | 6 | 5.8 | 52.4 | 0
47 | CCOc1ccccc1CNC(=O)C1c2ccccc2C(=O)N(CC(C)C)C1c1cccs1 (stereo not drawn) | 45.6 | 55.7 | 71.4 | 34.3
48 | COc1ccc(C(=O)NC(c2ccc(Cl)cc2Cl)c2cc(Cl)c3cccnc3c2O)cc1 (stereo not drawn) | 77.6 | 49.5 | 20.2 | 27.9
49 | CCCc1c(CC)c(=N)c2ccccc2n1C | 21.5 | 54.8 | 59.5 | 29.4
50 | Oc1ccc(C(=C(Cl)Cl)c2ccc(O)cc2)cc1 | 31.1 | 60.5 | 62.1 | 22.6
51 | Cc1ccc(Nc2nc(-c3ccccn3)cs2)cc1 | 17.3 | 19.8 | 80.9 | 4.7
52 | COc1nc(Nc2ccc(C(C)C)cc2)nc(OC)n1 | 16.8 | 44.2 | 53.8 | 25.9
